The series in a line: Plasma pharmacokinetics of buparlisib, non-compartmental analysis. In kind it is in vivo, human. As to conditions: oral; for AUC(0-t) / Cmax / Tmax: human, plasma; for AUC(0-t): AUC0–8 h. In short, it runs like this: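 Patients on either platinum/taxane schedule received the oral PI3K-inhibitor test compound at 50 to 100 mg/day. Plasma was sampled on cycle 1/day 1 at 0, 15, 30 and 60 min and at 2, 3, 4.5, 6 and 8 h, plus day 8 pre-dose (taken as 168 h). Non-compartmental analysis: Cmax and Tmax observed; AUClast by linear trapezoidal rule; terminal rate constant by regression of the log-linear terminal phase.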

[1] abbreviates: 50 mg, Group 1, 50 mg, n = 6, cycle 1/day 1, mean.
Where [2] appears, read: 50 mg, Group 2, 50 mg, n = 4, cycle 1/day 1, mean.
[3] abbreviates: 80 mg, Group 1, 80 mg, n = 3, cycle 1/day 1, mean.
Setting [4] is: 80 mg, Group 2, 80 mg, n = 6, cycle 1/day 1, mean.
Where [5] appears, read: 100 mg, Group 1, 100 mg, n = 7, cycle 1/day 1, mean.
[6] abbreviates: 100 mg, Group 2, 100 mg, n = 4, cycle 1/day 1, mean.

Experimental findings from paper PMC6698915 (Cancer chemotherapy and pharmacology, 2015) are described below.

Usually AUC(0-t) stands for the area under the concentration-time curve up to a stated or last time point. High values mean high exposure, low ones low exposure. The Cmax is the highest concentration seen after dosing. Broadly, the Tmax is the time from dosing to the highest level. Turning to `Nc1cc(C(F)(F)F)c(-c2cc(N3CCOCC3)nc(N3CCOCC3)n2)cn1` [buparlisib], the AUC(0-t) reads like this: under setting [1], 1220 ng·h/mL; under setting [2], 1520 ng·h/mL; under setting [3], 2550 ng·h/mL; under setting [4], 1970 ng·h/mL; under setting [5], 3460 ng·h/mL; under setting [6], 3410 ng·h/mL. In addition, the Cmax was found to be 285 ng/mL under setting [1]; 399 ng/mL under setting [2]; 555 ng/mL under setting [4]; 933 ng/mL under setting [5]; 960 ng/mL under setting [6]. For the same compound, the Tmax runs as follows: under setting [1], 4.83 h; under setting [2], 2.13 h; under setting [3], 3.67 h; under setting [4], 2.08 h; under setting [5], 1.71 h; under setting [6], 2.38 h. Also, the “plasma exposure to buparlisib versus dose” value (50 to 100 mg, with carboplatin + paclitaxel, Groups 1 and 2) was “dose-related increases in plasma exposure”.
